Laboratory results as given in ChEMBL document CHEMBL5252663, “Evaluation of 1,3,4-Thiadiazole Carbonic Anhydrase Inhibitors for Gut Decolonization of Vancomycin-Resistant Enterococci” (ACS Med Chem Lett, 2023).
≈ marks a conversion by molar mass, not a printed value. Calls of active or inactive are those of the source. No cut-off for these calls is given here.

Experiments:
Enterococcus faecium [1] = assay: Antibacterial activity against Enterococcus faecium HM-952 assessed as inhibition of bacterial growth incubated for 18 to 20 hrs by broth microdilution assay; assay type: functional; conditions: time 18-20 hrs
Enterococcus faecium [2] = assay: Antibacterial activity against vancomycin-resistant Enterococcus faecium HM-952 infected in C57BL/6 mouse assessed as log reduction in bacterial colony forming unit in feces at 20 mg/kg,po qd measured after 3 days of administration; assay type: functional; conditions: time 3 day
In short: (§1)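 C57BL/6 mice given ampicillin in drinking water (0.5 g/L) for 7 days, then gavaged orally with 5.39 × 10^8 CFU/mL E. faecium HM-952. Colonization was allowed for 7 days. Randomized groups (n = 7) got 20 mg/kg by oral gavage once daily for 8 days. Vehicle was dimethylacetamide:20% propylene glycol:40% PEG 400:30% PBS. Fecal CFU was counted on days 0, 3, 5 and 7, and ileal and cecal CFU at day 9 after euthanasia. Comparison was against vehicle.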

Enterococcus faecium [3] = assay: Antibacterial activity against vancomycin-resistant Enterococcus faecium HM-952 infected in C57BL/6 mouse assessed as reduction in bacterial burden in feces at 20 mg/kg,po qd measured after 3 days of administration; assay type: functional; set-up: scale not given: the % may be the effect or the level left; in short: as §1
Enterococcus faecium [4] = assay: Antibacterial activity against vancomycin-resistant Enterococcus faecium HM-952 infected in C57BL/6 mouse assessed as reduction in bacterial burden in feces at 20 mg/kg,po qd measured after 5 days of administration; assay type: functional; in short: as §1
Enterococcus faecium [5] = assay: Antibacterial activity against vancomycin-resistant Enterococcus faecium HM-952 infected in C57BL/6 mouse assessed as log reduction in bacterial colony forming unit in feces at 20 mg/kg,po qd measured after 7 days of administration; assay type: functional; conditions: time 7 day; in short: as §1
Enterococcus faecium [6] = assay: Antibacterial activity against vancomycin-resistant Enterococcus faecium HM-952 infected in C57BL/6 mouse assessed as reduction in bacterial burden in feces at 20 mg/kg,po qd measured after 7 days of administration; assay type: functional; set-up: scale not given: the % may be the effect or the level left; conditions: time 7 day; in short: as §1
Enterococcus faecium [7] = assay: Antibacterial activity against vancomycin-resistant Enterococcus faecium HM-952 infected in C57BL/6 mouse assessed as log reduction in bacterial colony forming unit in ileum at 20 mg/kg,po qd measured after 9 days of administration; assay type: functional; conditions: time 9 day; in short: as §1
Enterococcus faecium [8] = assay: Antibacterial activity against vancomycin-resistant Enterococcus faecium HM-952 infected in C57BL/6 mouse assessed as log reduction in bacterial colony forming unit in cecum at 20 mg/kg,po qd measured after 9 days of administration; assay type: functional; conditions: time 9 day; in short: as §1
Enterococcus faecium [9] = assay: Antibacterial activity against vancomycin-resistant Enterococcus faecium HM-952 infected in C57BL/6 mouse assessed as reduction in bacterial burden in ileum at 20 mg/kg,po qd measured after 9 days of administration; assay type: functional; set-up: scale not given: the % may be the effect or the level left; conditions: time 9 day; in short: as §1
Enterococcus faecium [10] = assay: Antibacterial activity against vancomycin-resistant Enterococcus faecium HM-952 infected in C57BL/6 mouse assessed as reduction in bacterial burden in cecum at 20 mg/kg,po qd measured after 9 days of administration; assay type: functional; set-up: scale not given: the % may be the effect or the level left; conditions: time 9 day; in short: as §1
Enterococcus faecium [11] = assay: Antibacterial activity against vancomycin-resistant Enterococcus faecium HM-952 infected in C57BL/6 mouse assessed as log reduction in bacterial colony forming unit in feces at 20 mg/kg,po qd measured after 5 days of administration; assay type: functional; conditions: time 5 day; in short: as §1
[12] = Aqueous solubility of the compound in PBS buffer at pH 7.4 by HPLC analysis; assay type: physicochemical
In short: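 Solubility is measured in phosphate-buffered saline at pH 7.4 and quantified against a calibration curve whose highest point is 200 μM, so the upper reportable value is >200 μM.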

[13] = Distribution coefficient between 1-Octanol and PBS buffer, logD of the compound at pH 7.4 incubated for 140 mins by HPLC anlaysis; assay type: physicochemical; conditions: 1-octanol/PBS buffer
[14] = Distribution coefficient between 1-Octanol and PBS buffer, logD of the compound at pH 6.5 incubated for 140 mins by HPLC anlaysis; assay type: physicochemical; conditions: 1-octanol/PBS buffer
[15] = Efflux ratio of apparent permeability across basolateral to apical over apical to basolateral side in human Caco2 cells; assay type: ADME, cell-based; conditions: Caco-2
In short: (§2)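 Caco-2 monolayer transport measured in both directions, apical→basolateral and basolateral→apical, and reported as apparent permeability (×10–6 cm/s). Efflux ratio is calculated as Papp B→A divided by Papp A→B.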

[16] = Permeability across apical to basolateral side in human Caco-2 cells assessed as drug recovery; assay type: ADME, cell-based; conditions: read-out: Drug recovery
[17] = Apparent permeability across apical to basolateral side in human Caco2 cells; assay type: ADME, cell-based; conditions: Caco-2; in short: as §2
[18] = Apparent permeability across basolateral to apical side in human Caco2 cells; assay type: ADME, cell-based; conditions: Caco-2; in short: as §2

Compound	MIC (Enterococcus faecium [1])	Activity (Enterococcus faecium [2])	Activity (Enterococcus faecium [3]; time 3 day)	Activity (Enterococcus faecium [4]; time 5.0 day)	Activity (Enterococcus faecium [5])	Activity (Enterococcus faecium [6])	Activity (Enterococcus faecium [7])	Activity (Enterococcus faecium [8])	Activity (Enterococcus faecium [9])	Activity (Enterococcus faecium [10])	Activity (Enterococcus faecium [3]; time 3.0 day)	Activity (Enterococcus faecium [11])	Activity (Enterococcus faecium [4]; time 5 day)	solubility [12]	logD at 2.333 h [13]	logD at 2.333 h [14]	efflux ratio [15]	recovery [16]	Papp A→B [17]	Papp B→A [18]
CC(=O)Nc1nnc(S(N)(=O)=O)s1 [ACETAZOLAMIDE]	1 µg/mL (≈ 4.5 µM)	1 log10CFU	90%	Active	2.16 log10CFU	99.3%	2.59 log10CFU	2.59 log10CFU	99.7%	99.7%	–	–	–	–	–	–	–	–	–	–
CC(=O)NC[C@H]1CN(c2ccc(N3CCOCC3)c(F)c2)C(=O)O1 [LINEZOLID]	1 µg/mL (≈ 2.96 µM)	–	–	–	1.07 log10CFU	91.5%	–	–	–	–	Active	0.87 log10CFU	86.5%	–	–	–	–	–	–	–
NS(=O)(=O)c1nnc(NC(=O)CCC2CCCCC2)s1	0.03 µg/mL (≈ 0.0942 µM)	1 log10CFU	90%	–	2.16 log10CFU	99.3%	1.13 log10CFU	1.57 log10CFU	94.1%	97.3%	–	1.13 log10CFU	92.6%	33 µM (≈ 10.5 µg/mL)	2.26	2.47	2.17	35%	–	–
NS(=O)(=O)c1nnc(NC(=O)CN2CCOCC2)s1	1 µg/mL (≈ 3.25 µM)	1 log10CFU	90%	–	2.16 log10CFU	99.3%	1.62 log10CFU	1.92 log10CFU	97.6%	98.8%	–	1.13 log10CFU	92.6%	127 µM (≈ 39 µg/mL)	-1.38	-0.97	–	–	–	–
CC(C)(C)CC(=O)Nc1nnc(S(N)(=O)=O)s1	0.03 µg/mL (≈ 0.108 µM)	1 log10CFU	90%	–	2.16 log10CFU	99.3%	1.98 log10CFU	2.36 log10CFU	98.9%	99.6%	–	1.13 log10CFU	92.6%	> 200 µM	1.36	1.55	2.22	80%	3.7 ×10⁻⁶ cm/s	8.2 ×10⁻⁶ cm/s
